System: MS2 coat protein
Experiment: apparent Kd, MS2 coat protein; higher = weaker binding; RNA-MaP array; FMN 200 µM where present
Procedure, shortened: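 Stalled E. coli RNA polymerase transcribed each design on Illumina sequencing-chip clusters. The clusters were titrated with SNAP-549-labelled MS2 coat protein, starting at 0.7 or 1.5 nM and doubling up to 3 µM, first without ligand and then with constant ligand, in 100 mM Tris-HCl pH 7.5, 80 mM KCl, 4 mM MgCl2, BSA, DTT, yeast tRNA and Tween-20. Green signal was normalised to red-channel RNA signal and to the control-cluster median Fmax. The apparent Kd is the median of filtered binding-curve fits made for each cluster.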

[1] = designed as: ON switch for flavin mononucleotide, no ligand
[2] = ligand present: flavin mononucleotide, designed as: ON switch for flavin mononucleotide
[3] = designed as: OFF switch for flavin mononucleotide, no ligand
[4] = ligand present: flavin mononucleotide, designed as: OFF switch for flavin mononucleotide

Sequence | apparent Kd [1] [nM] | apparent Kd [2] [nM] | apparent Kd [3] [nM] | apparent Kd [4] [nM]
GUGGUGUAGAUACAGGAUAUGUUGCUCGUAACAUGAGGAUCACCCAUGUAUCUAUGAGAUUAAAUGCAGAAGGGUGCACACCACG | 330 | 23.3 | – | –
UGGCUGAGUCGAGGAUAUGAUCUUCAUAUAAUAACAUGAGGAUCACCCAUGUAUAAUUACAUGGAUCAGAAGGCGACUCAGCCA | – | 38.1 | – | –
UGGUCAUCAUCAGGAUAUUAACGUGGGCUACAUUAAGAAGGGAUAGUGGGAGAGGAAGUGAAACAUGAGGAUCACCCAUGUUGU | 13.5 | 11.3 | – | –
GGAUAGGACAGAGGAUAUACGUGCUAGAGAAACUAGCAAAAUUUCCUCACAUGAGGAUCACCCAUGUAGAAGGCUGUCCUAUCG | – | – | 14.5 | 543
AUCAGCUCGUCAGGAUAUACGUCACUGCGUCAGCAGUGUGGUAAGACCACAUGAGGAUCACCCAUGUAGAAGGGACGAGCUGAU | – | – | 7.94 | 24.5
AUCAUUCGUGUAGGAUAUGCGUCAGAAACUGAUGCAGAAGGACAUGAGGAUCACCCAUGUCUUUCUCGAGCUGUAGCUCGAGGA | – | – | 21.3 | 145
CAGUACUGAGGAUAUACAUGAGGAUCACCCAUGUGUCCCAGCUAGGAAACUAGCAAAAGUAGAAGGCAGUACUG | – | – | 23.6 | 538
CUUUUGUGAGGAUAUUAGUAGUAAAUAAAUAAAAUUACUUCUGAGAAGGCACAUGAGGAUCACCCAUGUUCCUC | – | – | 30.6 | 123
CCUCCCUGAGGAUAUCCACCCUCAUACAUGAGGAUCACCCAUGUUCAACCCUGGGUUCCCGGAGAAGGCAGCCUCC | – | – | 706 | 650
UAUAUAUAGUAAGGAUAUGUAAUUAUUUUAUAAACAGAAGGUACUGACAUGAGGAUCACCCAUGUUUUAGUGUGGGCAUGUAGA | – | – | 87.7 | 139
UGCGAACAGGCUAACAUGAGGAUCACCCAUGUGGACUCAUGGUAGGAUAUCGGGAAGGAGGAAACCGAGAAGGGCCGGUGAGCA | 133 | 77.5 | – | –
UGAACUAUGUAGAAGGCCCAUAUUUAUAUAUAGGGAGGAUAUACAUGAGGAUCACCCAUGUAAAGAGCAAGAGGACUUGUCAGA | – | – | 14.2 | 37.3
GGAUUGAAUGAGGAUAUCGUAUCGGGUACGAUGCGAGAAGGCAUGACAUGAGGAUCACCCAUGUAGUGUGGGUU | – | – | 415 | 685
UGGUACAUCAUAGGAUAUCGUGUGUAAACAUGAGGAUCACCCAUGUCAUACGAGAGUAUGUAGAUCGAGAAGGAUGAUGUACCU | 18.1 | 16.1 | – | –
CUGGAUAGAGGAUAUUGUACUGCUGACAUGAGGAUCACCCAUGUAUGUUAACUCGGCCGUCGAGAAGGCUAACAAG | – | – | 37.7 | 17.9
GGUGGGUUGCUACCGGCACAUGAGGAUCACCCAUGUUUUGGGAAGGAUAUGGUACCUAUUUGGUACCAGAAGGUCCCGUUGGUG | 330 | 239 | – | –
UUACUCAUGUAAGGAUAUGCAGCCGAAACGGCUGCAGAAGGUACUAAAAUACAUGAGGAUCACCCAUGUCUUUUUAAUAUAGAC | 151 | 80.1 | – | –
AGAUUUAAUGAGGAUAUCGUAUUGGAUAUAGUGCGAGAAGGCAUUACAUGAGGAUCACCCAUGUUUUGUUGGGA | – | – | 31.8 | 74.1
GCACAUGGCAUAGGAUAUAGAACUUUACUUUAUAUAGGUAGUUACACUUAACUAGAAGGAUGUUACAUGAGGAUCACCCAUGUU | 25.4 | 20 | – | –
CGUUGACAUGAGGAUCACCCAUGUCAGAUCUGGUCAGGAUAUGGUGUGGUUUGGCUAUUGCCAGAAGGGACGUCUG | 43.1 | 46.8 | – | –
GUAAAUCAUGUAGGAUAUGCAUGGCGAAGCUACGCAGAAGGACAUGAGGAUCACCCAUGUUCUGGCUACCGGAUACGGUGGCAA | – | – | 21.1 | 87.6
UCCUUCUGUUGAGGAUAUGUAAGACAGCGGCCGCUAUGGCAGCACGCUGAUACAGAAGGCAACAUGAGGAUCACCCAUGUUCAA | – | – | 18.9 | 146
GCACGAGACUAAGGAUAUGGAGUGUCAACAUAAAACAUGAGGAUCACCCAUGUAAAGAGUACGAUUCAGAAGGUAGAGACGUGC | 41 | 23.6 | – | –
AAUUAUUUAUGAGGAUAUUGUGGUGAAACACCACAAGAAGGCAUGAUACACAUGAGGAUCACCCAUGUGAGCCUGAUGCUUAUG | – | – | 16.7 | 20.1
UCAAUUGCGUAGGAUAUACGGGCGCAGGCUAGAGUAGAAGGACGCACAUGAGGAUCACCCAUGUGGGUACCGAU | – | – | 17.7 | 114
GUGACGAUGUAAGGAUAUGCUGAGGAAUACUCAGCAGAAGGUACAUGAGGAUCACCCAUGUAAAUAAUAAUAAAUAAACGUCAC | – | – | 15.2 | 24.1
CAGCCCUGAGGAUAUCCACCCUCGUACAUGAGGAUCACCCAUGUCUCCCUCUGGGCUUUCGGAGAAGGCAGGUAUC | – | – | 69 | 58.5
CCCAUCAGAGGAUAUACAUGAGGAUCACCCAUGUCAAUCGAACGGGAUGGGAGGUUAGGUAGAAGGUUGUGGAA | – | – | 15.2 | 16.9

Source: the EternaBench riboswitch data
